The values below come from ChEMBL document CHEMBL3272232, “Inhibitors of folate biosynthesis. 1. Inhibition of dihydroneopterin aldolase by pteridine derivatives” (J Med Chem, 1977).

In brackets after ≈: the same amount, converted by molar mass.

In one assay the test system is Escherichia coli. Briefly: Inhibition of Escherichia coli dihydroneopterin aldolase assessed as [14C]glycolaldehyde formation using [14C]neopterin substrate by scintillation counting. The method in brief: (§1)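 Enzyme from E. coli B grown in corn steep liquor medium with methionine and glutamic acid, homogenized, cleared of debris and heat-treated. Substrate is 14C-neopterin with unlabeled neopterin, reduced by dithionite to dihydroneopterin in ammonium acetate pH 9.6 with EDTA and mercaptoethanol. Test pteridines are dithionite-reduced. Incubation runs 30 min at 37 °C in the dark and is stopped with Norit A in 2 N acetic acid. The supernatant is scintillation counted.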
As for `Nc1nc(O)c2c(n1)NCC(CCCc1ccccc1)=N2`, the ID50 is over 50 µg/mL.
Same read-out and setting: the value for `Nc1nc(O)c2c(n1)NCC=N2` was over 50 µg/mL; that for `Nc1nc(O)c2c(n1)NC(CO)C=N2` (stereo unspecified) was over 50 µg/mL; that for `CCCCCCCCC1=Nc2c(O)nc(N)nc2NC1` was over 50 µg/mL.
Still for that read-out and setting: the value for `CCOC(OCC)C1=Nc2c(O)nc(N)nc2NC1` was over 50 µg/mL; that for `Nc1nc(O)c2c(n1)NCC(C(=O)O)=N2` was over 50 µg/mL.
Same read-out and setting: the value for `Nc1nc(O)c2c(n1)NC(O)C(C(=O)O)=N2` (stereo unspecified) was over 50 µg/mL.
As to `CC1(C)Nc2nc(N)nc(O)c2N=C1CO`, the ID50 came out at 1 µg/mL (≈ 4.48 µM).
Same read-out and setting: the value for `CC1=Nc2c(O)nc(N)nc2NC1` was over 50 µg/mL.
Still for that read-out and setting: the value for `Nc1nc(N)c2c(n1)NCC(CO)=N2` was over 50 µg/mL; that for `NC(=O)C1=Nc2c(O)nc(N)nc2NC1` was 5 µg/mL (≈ 24 µM).
The same measure, in the same setting: the value for `OCC1=Nc2c(O)nc(S)nc2NC1` was over 50 µg/mL; that for `CC(C)C1=Nc2c(N)nc(N)nc2NC1C(C)C` (stereo unspecified) was over 50 µg/mL; that for `Nc1nc2c(c(=O)[nH]1)N=C(CO)CN2` was 30 µg/mL (≈ 154 µM).
Consider `Nc1nc(O)c2c(n1)NCC(/C=N/O)=N2`, for which the ID50 was over 50 µg/mL.

A further assay relates to Escherichia coli. As to the kind of experiment: Inhibition of Escherichia coli dihydroneopterin aldolase assessed as [14C]glycolaldehyde formation using [14C]neopterin substrate at 50 ug/ml by scintillation counting. The method in brief: as §1
What is called inhibition is how much of the control response was suppressed. As for `Nc1nc2c(c(=O)[nH]1)N=C(C=O)CN2`, the inhibition stood at 75%.
